Measurements collected from several papers.
Each line is one published result; the experiments were not run side by side.
Observed: cell growth or viability

| Compound | cell line | technique | time | CC50 |
| --- | --- | --- | --- | --- |
| O=c1[nH]c2cc(-c3ccccc3)sc2c(=O)n1O | HFF | MTS | 7 days | > 50 µM |
| O=C(CN1C(=O)Cc2c([nH]c3ccc(Br)cc23)-c2ccc(Cl)cc21)NCCN1CCNCC1 | J774 | WST-1 | 24 h | ≥ 100 µM |
| O=c1[nH]c2cc(-c3ccccc3)ccc2c(=O)n1O | HFF | MTS | 7 days | 29 µM |
| Cc1ccc(-c2nc(C#N)c(N(C)S(=O)(=O)c3ccc(C)cc3)o2)cc1 | HFF | ATP luminescence |  | 83.8 µM |
| Nc1nc2c(ncn2COCCO)c(=O)[nH]1 | HFF | ATP luminescence | 14 days | > 150 µM |
| O=C1c2ccccc2C(c2ccccc2F)C(=O)N1O (stereo not shown) | HFF | MTS | 7 days | 26 µM |
| Nc1nc(O)c2ncn(COC(CO)CO)c2n1 | HFF | ATP luminescence |  | > 150 µM |
| O=C(CN1C(=O)Cc2c([nH]c3ccc(Br)cc23)-c2ccc(Cl)cc21)NCCN1CCCCC1 | J774 | WST-1 | 24 h | ≤ 10 µM |
| C[C@H]1[C@@H](O)O[C@@H]2O[C@@]3(C)CC[C@H]4[C@H](C)CC[C@@H]1[C@@]24OO3 | J774 | ATP luminescence | 72 h | 51.3 µM |
| Cc1ccc(S(=O)(=O)c2nc(S(=O)(=O)NCc3ccccc3)sc2Cl)cc1 | HFF | ATP luminescence |  | 106 µM |
| CNC(=O)CN1C(=O)Cc2c([nH]c3ccc(Br)cc23)-c2ccc(Cl)cc21 | J774 | WST-1 | 24 h | ≤ 100 µM |
| O=c1[nH]c2cc(-c3ccc(Cl)cc3)ccc2c(=O)n1O | HFF | MTS | 7 days | > 50 µM |
| CC1CCCN(S(=O)(=O)c2nc(-c3ccc(Br)cc3)oc2-c2ccc(Cl)cc2)C1 (stereo not shown) | HFF | ATP luminescence |  | 41.9 µM |
